NR3A LBD binder: modulates the human NR3A ligand-binding domain; hit rate 2.5% among 340,000; Tm shift relative to glycine control, % at 25 µM; NR3A LBD differential scanning fluorimetry, Tm shift; 0% = protein alone, 100% = glycine-bound protein;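 active means melting temperature shift of at least 10% of the positive control shift, at one fixed dose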
aDG glyco act: alpha-DG glycosylation activation | hit rate 0.22% among 360,000 | Pro5-aDG cells, alpha-DG glycosylation AlphaScreen (IIH6); 0% Pro5, 100% B10-LARGE cell signal | activation, % at 10 µM;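 active means activation of at least 8% versus controls, or a plate z-score of at least 8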;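 further: Pro5 are CHO cells carrying HIG-tagged alpha-DG that lacks glycosylation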
Lipid droplet: hepatic lipid droplet formation modulation; inhibition, % at 6.5 µM; AML12 mouse hepatocytes, oleate lipid droplets, BODIPY imaging; hit rate 0.4% among 240,000; AID 1656;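 active means lipid droplet intensity inhibited by at least 50%, with more than 500 cells counted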
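Material: mouse AML12 hepatocyte cell line, fixed after treatment; Timing: compound with oleate, overnight; Technique: high-content imaging of BODIPY-stained droplets and DAPI nuclei; Probe or stimulus: oleate, 100 µM final; Dosing: compound at 6.5 µM only.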
GC-A act: GC-A (human) enzyme activation | P16066 | HEK293 GC-A cells, cGMP TR-FRET, EC30 ANP; 0% at EC30 ANP, 100% saturating ANP | activation, % at 10 µM | hit rate 0.14% among 370,000; in the data active means activation above about 40%
GASC-1 inh: blocks human GASC-1 demethylase activity; inhibition, % at 2.35 µM; Q9H3R0; GST-JMJD2C(1-420) H3K9me3 demethylation, DELFIA europium; hit rate 0.069% among 330,000;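 active means more than half of a compound's replicate wells show inhibition beyond 50%, single wells judged on their own value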;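 further: signal counts dimethyl H3K9 product captured on neutravidin plate; 0% = median of DMSO wells and 100% = 0.3 times that DMSO median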
NPR2 activator: GC-B (human) receptor activation; activation, % at 10 µM; hit rate 0.11% among 370,000; P20594; HEK293-GC-B cells, CNP EC30, cGMP TR-FRET; 0% at EC30 CNP, 100% saturating CNP;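 active means activation at 10 µM reaching about 35% in either raw or pattern-adjusted values, limit read from the data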
Numbers without * were called inactive; x = not tested or not shown. Compounds with a hit are over-represented: about 3% of the library has one in this group of screens.

SMILES	NR3A LBD binder	aDG glyco act	Lipid droplet	GC-A act	GASC-1 inh	NPR2 activator
O=C1c2cccc3c([N+](=O)[O-])ccc(c23)C(=O)N1c1nccs1	10*	1	-1	28	-5	21
Cc1cc2c(cc1C)CSC(c1c(O)ccc3ccccc13)SC2	27*	0	-2	-1	6	9
CCS(=O)(=O)N(C)C[C@@H]1OCc2ccccc2-c2c(n(C)c3ccccc23)C(=O)N([C@H](C)CO)C[C@@H]1C	x	x	x	-8	x	1
S=C(NCc1ccccc1)NC1CCSc2ccccc21 (stereo unspecified)	-12	0	2	0	3	-13
O=C1CC(Sc2nnnn2-c2ccccc2)C(=O)N1c1cccc(Cl)c1 (stereo unspecified)	-6	-1	10	29	23	36*
ClCCn1c(CCl)nc2ccc(Cl)cc21	x	0	x	-2	x	5
COc1cc(/C=C2/NC(=O)N(Cc3ccccc3F)C2=O)cc(OC)c1O	1	0	-4	9	-17	1
O=C(c1ccco1)N1CCN(Cc2nnc(-c3ccccc3)o2)CC1	12*	0	1	1	-10	-1
O=C(NNc1ccccc1[N+](=O)[O-])Nc1ccc(Cl)c(Cl)c1	15*	1	16	-1	-29	5
C=CCN1C(=O)[C@@H](CC(=O)N2CCCCC2)[C@]2(C(=O)OC)CCCCC=C12	x	x	x	3	x	-1
O=C1C(SCCO)=C(SCCO)C(=O)c2ccccc21	-10	0	x	51*	25	-7
CCCCN1C(=O)C(CC(=O)NC2CC2)CC(C(=O)N(CC)CC)=C1C (stereo unspecified)	x	0	x	4	x	-1
C=CCN1C(=O)[C@H](CC(=O)NCCCOCCCC)[C@@]2(C(=O)OCC)CCCC=C12	x	x	x	3	x	-1
CN(C)CCNC(=O)C(=O)c1c(-c2ccccc2)cc2ccccn12	242*	0	2	4	5	-1
CCN(CC(=O)Nc1c(F)cccc1F)C(=O)c1cccc(S(=O)(=O)N(C)c2ccccc2)c1	2	0	x	-1	1	2
O=C(N/N=C/c1cc(Br)cc([N+](=O)[O-])c1O)c1ccc(NC(=O)c2ccc(F)cc2)cc1	18*	0	-5	-7	6	-3
COP(=O)(O)C(COCCC(CC(C)C)NC(=O)OCc1ccccc1[N+](=O)[O-])NC(=O)OCc1ccccc1 (stereo unspecified)	x	x	x	0	x	-1
C/C(=N/NS(=O)(=O)c1cc(C)ccc1C)c1c[nH]c2ccccc12	29*	0	9	-4	-7	2
O=c1c2c(n3nnnc3n1Cc1ccc(Cl)cc1)-c1ccccc1CC21CCCC1	x	x	x	5	x	14
Cc1cccc(C(C)C)c1NC(=O)COC(=O)c1cccc(S(=O)(=O)N2CCc3ccccc3C2)c1	22*	0	0	-7	1	0
COc1cc(NC(=S)NCCC(c2ccccc2)c2ccccc2)c(OC)cc1Cl	24*	0	-11	-7	-6	-2
c1ccc(-c2csc(-c3ccc(-c4csnn4)cc3)n2)cc1	19*	0	15	-5	4	-8
O=C(Nc1ccc(F)cc1)Nc1cccc(Br)c1	43*	0	x	4	9	7
CS(=O)(=O)N[C@@H]1C[C@@H]2O[C@H](CO)CC[C@@H]2O[C@@H]1CCc1ccc(/C=C/c2ccccc2)cc1	x	x	x	3	x	-4
CCOC(=O)c1cc2cc(OC)ccc2[nH]1	11*	0	x	2	6	-3
SMILES	NR3A LBD binder	aDG glyco act	Lipid droplet	GC-A act	GASC-1 inh	NPR2 activator
NC(=O)c1ccsc1NC(=O)CSc1n[nH]c(N)n1	2	0	x	4	6	5
COc1cccc(-n2nnc(S(=O)(=O)c3ccc(C)cc3)c2N)c1	1	0	-24	3	-3	1
CCCCCc1cc(=O)c2ccccc2o1	53*	0	x	0	x	0
NC1=NS(=O)(=O)Nc2ccccc21	x	x	x	3	x	0
Cc1nn(-c2ccccc2)c(/N=C/c2ccc(O)cc2)c1-c1ccccc1	26*	0	11	1	8	-3
O=C(CN1CCCCCCC1)N/N=C/c1ccc(F)cc1F	24*	0	11	0	-12	1
O=C(Nc1ccc(F)cc1)Nc1ccc2c(c1)OCO2	11*	0	-24	0	-2	-1
CCOCCOC(=O)c1[nH]c2c(c1C)C(=O)CC(c1ccccc1)C2 (stereo unspecified)	x	2.2*	x	0	1	0
Cc1cccc(OCC(=O)Nc2ccc(NC(=O)c3ccccc3)cc2)c1	12*	0	-2	-1	1	9
O=C(NCc1cccs1)O[C@H]1CC[C@@]23CCCN2C(=O)CCC[C@H]3C1	x	x	x	2	x	-5
COc1ccc(C(=O)NCC2CCN(C(=O)C(=O)c3cccs3)CC2)cc1	x	x	x	0	x	-1
O=C(NCc1ccncc1)Nc1cccc(Cl)c1	1	0	-10	-1	4	-4
COc1ccc(CNC(=O)[C@H](Cc2ccccc2)NC(=O)CC[C@H]2O[C@@H](n3ccc(=O)[nH]c3=O)[C@H](O)[C@@H]2O)cc1	x	0	x	-1	x	2
O=C(Nc1ccc([N+](=O)[O-])cc1)Nc1ccc2[nH]c(=O)[nH]c2c1	24*	-1	8	-3	9	-2
Cc1ccc(-n2c(SCC(=O)Nc3ccc(OCc4ccccc4)cc3)nnc2-c2cnccn2)cc1	x	x	x	-1	x	-1
O=C(CCN1CCCC1)c1cccs1	-2	0	-9	50*	1	0
O=C(O)c1ccc(N/N=C/c2ccc(-c3cccc(Cl)c3)o2)cc1	-7	0	40	-2	0	-4
CC(=O)Nc1ccc(S(=O)(=O)Nc2nc3ccccc3nc2Nc2ccc(N)cc2)cc1	6	0	6	-2	15	-4
COc1ccc(-c2nc(CCl)cs2)cc1OC	1	0	5	1	-8	-3
COc1ccc(C(=O)Nc2ccc(NC(=O)c3cccs3)cc2)cc1[N+](=O)[O-]	24*	0	31	-2	-1	0
CCCc1cc(=O)oc2c(C)c(OS(C)(=O)=O)ccc12	16*	0	x	3	-9	1

Screening results (PubChem)
